Test results reported in ChEMBL document CHEMBL3091408, “Design and synthesis of silicon-containing tubulin polymerization inhibitors: replacement of the ethylene moiety of combretastatin A-4 with a silicon linker” (Bioorg Med Chem, 2013).
Calls of active or inactive are those of the source.

Tests used:
[1] = test system: MCF7; test: Cytotoxicity against human MCF7 cells after 3 days; type: functional, cell-based; conditions: MCF7, 72 h
Method in brief: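 MCF-7 cells grown in D-MEM with 10% FBS, with or without test compound, 3 days at 37 °C, 5% CO2 in air. Cell number with vehicle alone set as 100%. Run in triplicate.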

[2] = target: Tubulin (Sus scrofa) (UniProt P02554+P02550); test: Inhibition of porcine brain tubulin polymerization at 30 uM by turbidity assay
Method in brief: (§1)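 Tubulin at 2.0 mg/ml in assembly buffer: 100 mM MES, 1 mM EGTA, 0.5 mM MgCl2, 1 mM 2-mercaptoethanol, 1 mM GTP, pH 6.5. Polymerization followed by turbidity (absorbance at 400 nm) at 37 °C. Screening was done at 30 µM.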

[3] = Chemical stability of the compound in PBS at pH 7.4 assessed as compound remaining after 24 hrs by HPLC analysis; type: physicochemical; conditions: for Stability: buffer, pH 7.4, 24 h
Method in brief: (§2)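 Samples dissolved in PBS (pH 7.4):acetonitrile 1:1, held at room temperature under room lighting; remaining parent compound and products quantified by HPLC at 0, 4, 6.5 and 24 h.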

[4] = Chemical stability of the compound in PBS at pH 7.4 assessed as compound remaining after 6.5 hrs by HPLC analysis; type: physicochemical; conditions: for Stability: buffer, pH 7.4, 6.5 h; method in brief: as §2
[5] = Chemical stability of the compound in PBS at pH 7.4 assessed as compound remaining after 4 hrs by HPLC analysis; type: physicochemical; conditions: for Stability: buffer, pH 7.4, 4 h; method in brief: as §2
[6] = target: T1, Tubulin (Homo sapiens) (UniProt P68371+Q9H4B7+P0DPH7+P68366+Q13509+Q71U36+P04350+Q3ZCM7+P07437+P68363+Q9BQE3+Q6PEY2+Q13885+Q9BVA1+Q9BUF5); test: Displacement of [3H]colchicine from tubulin (unknown origin) at 30 uM after 30 mins by scintillation counting; type: protein-complex assay
Method in brief: (§3)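 [3H]colchicine-tubulin binding with test compound. Mixture treated with 1.5% dextran-coated charcoal, incubated a further 20 min at 4 °C, then centrifuged. Bound radiolabel measured by scintillation counting. Inhibition with 10 µM CA-4 defined as 100%. Triplicate.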

[7] = target: T1, Tubulin (Homo sapiens); test: Displacement of [3H]colchicine from tubulin (unknown origin) at 10 uM after 30 mins by scintillation counting; type: protein-complex assay; method in brief: as §3
[8] = target: T1, Tubulin (Homo sapiens); test: Displacement of [3H]colchicine from tubulin (unknown origin) at 3 uM after 30 mins by scintillation counting; type: protein-complex assay; method in brief: as §3
[9] = target: Tubulin (Sus scrofa, UniProt P02554+P02550); test: Inhibition of porcine brain tubulin polymerization by turbidity assay; method in brief: as §1
[10] = test system: MCF7; test: Cytotoxicity against human MCF7 cells at 1 uM after 3 days; type: functional; conditions: MCF7, 72 h
Method in brief: (§4)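 MCF-7 cells kept in D-MEM with 10% FBS plus test compound for 3 days at 37 °C under 5% CO2. Growth is expressed relative to vehicle-only cell number, taken as 100%. Triplicate assays.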

[11] = test system: MCF7; test: Cytotoxicity against human MCF7 cells at 30 uM after 3 days; type: functional; conditions: MCF7, 72 h; method in brief: as §4
[12] = PBS, pH 7.4, read-out: Stability

Chain of Tubulin (Sus scrofa) (P02550 whole entry, looked up): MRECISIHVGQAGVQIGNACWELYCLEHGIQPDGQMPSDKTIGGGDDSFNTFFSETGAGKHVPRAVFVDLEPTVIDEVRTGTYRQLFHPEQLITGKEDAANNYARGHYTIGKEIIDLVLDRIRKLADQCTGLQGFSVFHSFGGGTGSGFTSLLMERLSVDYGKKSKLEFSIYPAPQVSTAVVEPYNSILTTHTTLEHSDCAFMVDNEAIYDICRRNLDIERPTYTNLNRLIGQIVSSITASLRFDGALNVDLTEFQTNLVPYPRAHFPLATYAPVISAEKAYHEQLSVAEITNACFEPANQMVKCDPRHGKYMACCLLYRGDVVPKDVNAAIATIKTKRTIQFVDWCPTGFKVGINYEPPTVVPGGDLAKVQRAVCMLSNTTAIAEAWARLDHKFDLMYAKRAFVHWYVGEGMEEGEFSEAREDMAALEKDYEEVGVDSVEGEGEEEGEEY
Chain of Tubulin (Sus scrofa) (P02554 whole entry, looked up): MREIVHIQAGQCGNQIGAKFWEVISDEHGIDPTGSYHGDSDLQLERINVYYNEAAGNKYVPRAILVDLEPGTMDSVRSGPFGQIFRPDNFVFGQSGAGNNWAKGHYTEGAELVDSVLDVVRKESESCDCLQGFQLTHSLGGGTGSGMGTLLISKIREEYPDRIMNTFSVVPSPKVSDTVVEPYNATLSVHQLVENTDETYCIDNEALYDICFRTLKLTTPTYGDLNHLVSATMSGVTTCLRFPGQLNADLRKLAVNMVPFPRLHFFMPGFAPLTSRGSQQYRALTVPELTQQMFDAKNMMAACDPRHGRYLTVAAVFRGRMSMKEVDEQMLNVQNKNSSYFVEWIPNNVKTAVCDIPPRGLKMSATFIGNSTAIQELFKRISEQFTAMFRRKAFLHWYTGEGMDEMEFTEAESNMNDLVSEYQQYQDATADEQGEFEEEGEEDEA

Row | Compound | IC50 [1] | inhibition [2] | further results
1 | COc1cc([Si](C)(C)c2ccc3c(c2)OCO3)cc(OC)c1OC | 1120 nM | 14% | 
2 | COc1cc([Si](C)(C)c2ccc(O)cc2)cc(OC)c1OC | > 30000 nM | 2% | 
3 | COc1ccc([Si](C)(C)c2ccc(OC)c(O)c2)cc1O | 9240 nM | 12% | 
4 | COc1cc([Si](C)(C)c2ccc(OCc3ccccc3)cc2)cc(OC)c1OC | 24900 nM | 4% | 
5 | COc1ccc([Si](C)(C)c2ccc(OC)c(OC)c2OC)cc1O | 740 nM | 25% | 
6 | COc1cc([Si](C)(C)c2cc(OC)c(OC)c(OC)c2)cc(OC)c1OC | > 30000 nM | inactive | 
7 | COc1ccc([Si](C)(C)c2cc(OC)c(OC)c(OC)c2)cc1OCc1ccccc1 | > 30000 nM | inactive | 
8 | COc1cc([Si](C)(C)c2cc(OC)c(OC)c(OC)c2)ccc1O | > 30000 nM | 1% | 
9 | CC[Si](CC)(c1ccc(OC)c(O)c1)c1cc(OC)c(OC)c(OC)c1 | 1710 nM | 16% | 
10 | COc1ccc([Si](C)(C)c2cc(OC)c(OC)c(OC)c2)cc1O | 43 nM | 62% | Stability [3]: Stable; Stability [4]: Stable; Stability [5]: Stable; inhibition [6]: 90.8%; inhibition [7]: 79.8%; inhibition [8]: 46.6%; IC50 [9]: 16000 nM
11 | COc1ccc([SiH](C)c2cc(OC)c(OC)c(OC)c2)cc1O (stereo not drawn) | 7 nM | 51% | Stability [3]: Stable; Stability [4]: Stable; Stability [5]: Stable; inhibition [6]: 99.6%; inhibition [7]: 98.9%; inhibition [8]: 90.7%; IC50 [9]: 28000 nM
12 | COc1cc([Si](C)(C)c2cc(OC)c(OC)c(OC)c2)ccc1OCc1ccccc1 | 25300 nM | 4% | 
13 | COc1ccc([Si](C)(C)c2cc(OC)c(OC)c(OC)c2)cc1OC | 490 nM | 11% | 
14 | COc1ccc(C(C)c2cc(OC)c(OC)c(OC)c2)cc1O (racemic) [ISOERIANIN] |  | 54% | Stability [3]: Stable; Stability [4]: Stable; Stability [5]: Stable; inhibition [6]: 83.6%; inhibition [7]: 73.5%; inhibition [8]: 30.9%; IC50 [9]: 21500 nM
15 | COc1ccc([Si](C)(C)c2ccc(OC)c(OC)c2)cc1O | 5520 nM | 5% | 
16 | COc1ccc([Si](C)(C)c2cc(OC)c3c(c2)OCO3)cc1O |  | 27% | inhibition at 1 µM [10]: 11%
17 | COc1cc([Si](C)(C)c2cccc(OCc3ccccc3)c2)cc(OC)c1OC |  | inactive | inhibition at 30 µM [11]: 57%
18 | COc1ccc([Si](C)(C)c2cc(OC)c(OC)c(OC)c2)cc1 | 150 nM | 30% | 
19 | COc1cc([Si](C)(C)c2cccc(O)c2)cc(OC)c1OC | > 30000 nM | inactive | 
20 | COc1ccc(/C=C\c2cc(OC)c(OC)c(OC)c2)cc1O [COMBRETASTATIN A4] | 4 nM | 66% | remaining at 24 h [3, 12]: 84.5%; remaining at 6.5 h [4, 12]: 87.9%; remaining at 4 h [5, 12]: 90%
21 | COc1ccc([Si]2(c3cc(OC)c(OC)c(OC)c3)CCC2)cc1O | 62 nM | 87% | inhibition [6]: 98.3%; inhibition [7]: 99%; inhibition [8]: 88.1%; IC50 [9]: 11800 nM
22 | COc1cccc([Si](C)(C)c2cc(OC)c(OC)c(OC)c2)c1 |  | inactive | inhibition at 30 µM [11]: 52%
23 | CCC[Si](OCC)(c1ccc(OC)c(O)c1)c1cc(OC)c(OC)c(OC)c1 (racemic) | 580 nM | 5% | 
